Source: ChEMBL document CHEMBL4732136, “Synthesis, Tumor Specificity, and Photosensitizing Efficacy of Erlotinib-Conjugated Chlorins and Bacteriochlorins: Identification of a Highly Effective Candidate for Photodynamic Therapy of Cancer” (J Med Chem, 2021)

Experiments:
[1] = Drug uptake in tumor of SCID mouse xenografted with human UMUC3 cells at 0.47 micromol/kg, iv pretreated with compound followed by light irradiation at a dose of 135 J/cm2 and 75 mW/cm2 measured after 24 hrs by IVIS analysis; assay type: ADME, organism-based, Neoplasm; settings: in vivo, dose 0.47 µmol/kg
Procedure, shortened: (§1)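 Female SCID mice with UMUC3 flank/shoulder tumors, 3 per group. PS in 1% Tween80/5% dextrose given iv at 0.47, 0.25 or 0.125 μmol/kg. Whole-body fluorescence imaging by IVIS at several times after injection; average radiant efficiency measured in tumor, liver and skin.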

[2] = Drug uptake in human CFSE-stained HN-121 cells assessed as increase in drug retention at 1.6 uM in medium with 10% FBS followed by 48 hrs chase period by inverted fluorescence microscopic analysis; assay type: ADME, cell-based; settings: hn-121, 48 h
[3] = Drug uptake in human HN-143 cells assessed as increase in drug retention retention at 3 uM in medium with 10% FBS incubated for 5 hrs followed by 40 hrs chase period by inverted fluorescence microscopic analysis; assay type: ADME, cell-based; settings: hn-143, 5 h
Procedure, shortened: (§2)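 Five-day co-cultures of HN-143 tumor epithelial cells and HN-166 tumor fibroblasts, both primary head & neck tumor cultures grown on collagen-1 under selective media. PS in 10% FBS medium for 5 h, then 40 h chase without PS. Phase-contrast and fluorescence images taken at 100X with 500 ms exposure; signal normalized to recording time and cell number.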

[4] = Drug uptake in human HN-166 cells assessed as increase in drug retention retention at 3 uM in medium with 10% FBS incubated for 5 hrs followed by 40 hrs chase period by inverted fluorescence microscopic analysis; assay type: ADME, cell-based; settings: hn-166, 5 h; procedure, shortened: as §2
UMUC3 [5] = assay: Photosensitizing activity in human UMUC3 cells assessed as reduction in cell viability pretreated with compound for 24 hrs followed by light irradiation at 1 J/cm2 and measured after 48 hrs by MTT assay; assay type: functional, cell-based; settings: UMUC3, light or radiation study
Procedure, shortened: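 Cells plated 0.01x10⁶ to 0.05x10⁶ cells/ml and allowed to adhere 24 h before photosensitizer was added, top dose 1600 nM with 2-fold serial dilutions. Plates received no light (0 J/cm²) or 1 J/cm² at 565 mW, 15 cm spot. After 48 h, MTT added for 3 h, formazan solubilized in DMSO and read at 570 nm; IC₅₀ fitted from dose-response.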

FaDu [6] = assay: Photosensitizing activity in human FaDu cells assessed as reduction in cell viability pretreated with compound for 24 hrs followed by light irradiation at 1 J/cm2 and measured after 48 hrs by MTT assay; assay type: functional, cell-based; settings: light or radiation study
Procedure, shortened: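 Cells seeded at 0.01–0.05 x 10⁶ cells/ml; PS added 24 h after plating, top dose 1600 nM with 2-fold serial dilutions. Plates given 0 or 1 J/cm² light. MTT added 48 h later, formazan dissolved in DMSO, absorbance at 570 nm; IC50 from curve fitting.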

[7] = Drug uptake in tumor of SCID mouse xenografted with FaDu cells at 0.47 micromol/kg, iv pretreated with compound followed by light irradiation at a dose of 135 J/cm2 and 75 mW/cm2 and measured at 6 hrs by IVIS analysis; assay type: ADME, organism-based, Neoplasm; settings: in vivo, dose 0.47 µmol/kg
Procedure, shortened: (§3)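 Female SCID mice bearing FaDu tumors 4–5 mm in diameter, 3 per group. PS in 1% Tween80/5% dextrose given iv at 0.47, 0.25 or 0.125 μmol/kg. IVIS whole-body fluorescence imaged at several time points; average radiant efficiency measured in tumor, liver and skin.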

[8] = Drug uptake in tumor of SCID mouse xenografted with FaDu cells assessed as drug accumulation by measuring fold increase to that of liver at 0.47 micromol/kg, iv pretreated with compound followed by light irradiation at a dose of 135 J/cm2 and 75 mW/cm2 and measured after 24 hrs by IVIS analysis; assay type: ADME, organism-based, Neoplasm; settings: in vivo, dose 0.47 µmol/kg; procedure, shortened: as §3
[9] = Drug uptake in tumor of SCID mouse xenografted with human UMUC3 cells assessed as drug accumulation by measuring fold decrease to that of liver at 0.47 micromol/kg, iv followed by light irradiation at 665 nm at a dose of 135 J/cm2 and 75 mW/cm2 and measured after 24 hrs by IVIS analysis; assay type: ADME, organism-based, Neoplasm; settings: in vivo; procedure, shortened: as §1
FaDu [10] = assay: Photodynamic antitumor activity against human FaDu cels xenografted in SCID mouse assessed as cure rate at 0.47 micromol/kg, iv pretreated with compound followed by light irradiation at a dose of 135 J/cm2 and 75 mW/cm2 and measured after 60 days post dose relative to control; assay type: functional; settings: dose 0.47 µmol/kg; time 60 day
Procedure, shortened: (§4)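 FaDu-bearing female SCID mice (5 per group per experiment) given iv PS at 0.47, 0.25 or 0.125 μmol/kg in Tween80/dextrose. Tumors irradiated 24 h post-injection at 665 nm, 135 J/cm², 75 mW/cm². Tumor growth measured daily for 60 days, with euthanasia above 400 mm³. Cure taken as tumor-free at day 60; survival analysed by log-rank test.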

UMUC3 [11] = assay: Photodynamic antitumor activity against human UMUC3 cels xenografted in SCID mouse assessed as cure rate at 0.47 micromol/kg, iv pretreated with compound followed by light irradiation at a dose of 135 J/cm2 and 75 mW/cm2 and measured after 60 days post dose relative to control; assay type: functional; settings: dose 0.47 µmol/kg; time 60 day
Procedure, shortened: (§5)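 UMUC3-bearing female SCID mice given iv PS in 1% Tween80/5% dextrose. Mice restrained and tumors irradiated at 665 nm, 135 J/cm² over 30 min at 75 mW/cm², at the time of maximal tumor uptake. Tumor regrowth measured daily for 60 days; mice euthanized above 400 mm³. Cure plotted as survival curves and compared by log-rank (Mantel-Cox) test.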

[12] = Drug uptake in human FaDu clone 49 cells assessed as increase in drug retention at 1.6 uM in RPMI medium with 10% FBS followed by 48 hrs chase period by inverted fluorescence microscopic analysis
[13] = Drug uptake in human HNT1 cells at 3.2 uM incubated for 30 mins in serum free medium followed by […] in compound-free medium by inverted fluorescence microscopic analysis; assay type: ADME, cell-based; settings: hnt1, 0.5 h
Procedure, shortened: (§6)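 Confluent HNT1 cultures (passage 116) given 3.2 μM PS for 30 min in serum-free medium, then 5 h in serum-containing medium with PS, then 15 h chase in serum medium without PS. Fluorescence recorded at 100X with varied camera exposures and quantified digitally; pixel signal normalized to time and cell number.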

[14] = Drug uptake in human HNT1 cells at 3.2 uM incubated for 30 mins in DMEM media with 10% FBS followed by […] in compound-free medium by inverted fluorescence microscopic analysis; assay type: ADME, cell-based; settings: hnt1, 0.5 h, in the assay text read “in serum-free medium” for “in DMEM media with 10% FBS”; procedure, shortened: as §6
UMUC3 [15] = assay: Photodynamic antitumor activity against human UMUC3 cells xenografted in SCID mouse assessed as tumor retention at 0.47 micromol/kg, iv pretreated with compound followed by light irradiation at a dose of 135 J/cm2 and 75 mW/cm2 measured at day 30 post dose relative to control; assay type: functional; settings: dose 0.47 µmol/kg; time 30 day; procedure, shortened: as §5
[16] = Drug uptake in tumor of SCID mouse xenografted with FaDu cells at 0.47 micromol/kg, iv pretreated with compound followed by light irradiation at a dose of 135 J/cm2 and 75 mW/cm2 and measured at 24 hrs by IVIS analysis; assay type: ADME, organism-based, Neoplasm; settings: in vivo, dose 0.47 µmol/kg; procedure, shortened: as §3
FaDu [17] = assay: Photodynamic antitumor activity against human FaDu cels xenografted in SCID mouse assessed as cure rate at 0.47 micromol/kg, iv pretreated with compound followed by light irradiation at a dose of 135 J/cm2 and 75 mW/cm2 and measured at 24 hrs post dose relative to control; assay type: functional; settings: dose 0.47 µmol/kg; procedure, shortened: as §4
[18] = Drug uptake in skin of SCID mouse xenografted with FaDu cells at 0.47 micromol/kg, iv pretreated with compound followed by light irradiation at a dose of 135 J/cm2 and 75 mW/cm2 and measured at 24 hrs by IVIS analysis; assay type: ADME, organism-based, Skin of body; settings: in vivo, dose 0.47 µmol/kg; procedure, shortened: as §3
[19] = Drug uptake in liver of SCID mouse xenografted with FaDu cells at 0.47 micromol/kg, iv pretreated with compound followed by light irradiation at a dose of 135 J/cm2 and 75 mW/cm2 and measured at 24 hrs by IVIS analysis; assay type: ADME, organism-based; settings: in vivo, dose 0.47 µmol/kg; procedure, shortened: as §3
[20] = Drug uptake in skin of SCID mouse xenografted with human UMUC3 cells at 0.47 micromol/kg, iv pretreated with compound followed by light irradiation at a dose of 135 J/cm2 and 75 mW/cm2 measured at 24 hrs by IVIS analysis; assay type: ADME, organism-based, Skin of body; settings: in vivo, dose 0.47 µmol/kg; procedure, shortened: as §1
[21] = Drug uptake in liver of SCID mouse xenografted with human UMUC3 cells at 0.47 micromol/kg, iv pretreated with compound followed by light irradiation at a dose of 135 J/cm2 and 75 mW/cm2 measured at 24 hrs by IVIS analysis; assay type: ADME, organism-based; settings: in vivo, dose 0.47 µmol/kg; procedure, shortened: as §1
[22] = Drug uptake in tumor of SCID mouse xenografted with FaDu cells assessed as fold increase at 0.47 micromol/kg, iv pretreated with compound followed by light irradiation at a dose of 135 J/cm2 and 75 mW/cm2 and measured at 24 hrs by IVIS analysis; assay type: ADME, organism-based, Neoplasm; settings: in vivo, dose 0.47 µmol/kg; procedure, shortened: as §3
FaDu [23] = assay: Photodynamic antitumor activity against human FaDu cells xenografted in SCID mouse assessed as cure rate at 0.47 micromol/kg, iv pretreated with compound followed by light irradiation at a dose of 135 J/cm2 and 75 mW/cm2 measured at 24 hrs relative to control; assay type: functional; settings: dose 0.47 µmol/kg; procedure, shortened: as §4

Compound | Drug uptake [1] | Drug uptake [2] | IC50 (UMUC3 [5]) | IC50 (FaDu [6]) | Drug uptake [12] | Drug uptake [16] | Activity (FaDu [17]) | Drug uptake [18] | Drug uptake [19] | also measured
CCCCCCOC(C)c1c(C)c2cc3nc(c4c5[nH]c(cc6nc(cc1[nH]2)C(C)=C6CC)c(C)c5C(=O)C4)[C@@H](CCC(=O)NCCCCn1cc(-c2cccc(Nc4ncnc5cc(OCCOC)c(OCCOC)cc45)c2)nn1)[C@@H]3C (stereo not given in full) | Active | Active | 20.2 nM | 17.6 nM | Active |  |  |  |  | Drug uptake [3]: Active; Drug uptake [4]: Active; Drug uptake [7]: Active; fold change (FC) [8]: 2; fold change (FC) [9]: 2; Activity (FaDu [10]): 40%; Activity (UMUC3 [11]): 20%
CCCCCCOC(C)c1c(C)c2cc3nc(c4c5[nH]c(cc6nc(cc1[nH]2)C(C)=C6CC)c(C)c5C(=O)C4)[C@@H](CCC(=O)O)[C@@H]3C (stereo not given in full) [HPPH] | Active |  | 68.4 nM | 43.8 nM |  | Active | 30% | Active | Active | Drug uptake [13]: Active; Drug uptake [14]: Active; Activity (UMUC3 [15]): 30%
CCC1=C(C)c2cc3[nH]c(cc4nc(c5c6[nH]c(cc1n2)c(C)c6C(=O)C5)[C@@H](CCC(=O)OC)[C@@H]4C)c(C)c3C(C)OCc1ccc(C#Cc2cccc(Nc3ncnc4cc(OCCOC)c(OCCOC)cc34)c2)cc1 (stereo not given in full) | Active | Active | 20.9 nM | 59.6 nM | Active | Active | 66% | Active | Active | Drug uptake [20]: Active; Drug uptake [21]: Active; fold change (FC) [22]: 2; Activity (FaDu [23]): 66%
